Laboratory results published in the array DNA melting data of Ke et al. (doi:10.1101/2024.01.08.574731).

Experiments:
[1] = folding enthalpy; higher = less favourable; fluorescence melt of hairpins on a sequencing array, two-state fit; conditions: sodium 0.088 M
Method in brief: (§1)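 Folding enthalpy and melting temperature come from bootstrapped two-state fits to Cy3 fluorescence of library hairpins carrying annealed Cy3 and quencher oligos on a sequenced MiSeq flow cell. Imaging was done in 50 mM Na-HEPES pH 8.0, 25 mM NaCl, stepping by 2.5 °C up to 60 °C, and signals were normalised to pre-quench Cy3 and to control constructs. Results of four replicates were combined by inverse variance, and fitted temperatures were raised by 9.35 °C to match UV melts.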

[2] = melting temperature; fluorescence melt of hairpins on a sequencing array, two-state fit, raised by 9.35 °C to match UV melts; conditions: sodium 0.088 M
Method in brief: as §1

Sequence | folding enthalpy [1] | Tm [2]
GCTCAGCGAAAGCTCGGC ((..(((....)))..)) | -60.8 kJ/mol | 39.5 °C
GCTCAGGGAAACCTGAAC (.(((((....))))).) | -72.8 kJ/mol | 37.7 °C
GCTCAGGGAAACCTGGGC ((.((((....)))).)) | -166 kJ/mol | 54.4 °C
GCTCATACGAAAGTAAGC (((..(((....)))))) | -38.2 kJ/mol | 28 °C
GCTCATGAAAATGAGC ((((((....)))))) | -161 kJ/mol | 63.6 °C
GCTCCACGAAAGTGAAGC (((.(((....))).))) | -126 kJ/mol | 51.2 °C
GCTCCAGGAAACTGGGGC ((.((((....)))).)) | -166 kJ/mol | 57.6 °C
GCTCCCGAAAGGGAAGC ((((((....))).))) | -133 kJ/mol | 59.3 °C
GCTCCCGAAAGGGCCAGC ((((((....)))..))) | -48.7 kJ/mol | 34.8 °C
GCTCCCGCGAAAGCGAGC (((..(((....)))))) | -44.6 kJ/mol | 37.5 °C
GCTCCCGGAAACGAGAGC ((((.((....)).)))) | -153 kJ/mol | 49.2 °C
GCTCCCGGAAACGGAAGC (((.(((....))).))) | -120 kJ/mol | 50 °C
GCTCCGCGAAAGCACAGC (((..((....))..))) | -36.4 kJ/mol | 31.3 °C
GCTCCGCGAAAGCCTAGC (((..((....))..))) | -44.6 kJ/mol | 34.7 °C
GCTCCGCGAAAGCGATGC ((..(((....)))..)) | -55.6 kJ/mol | 40.8 °C
GCTCCGCGAAAGCGCAGC (((.(((....))).))) | -125 kJ/mol | 45.5 °C
GCTCCGCGAAAGCGGCGC ((.((((....)))).)) | -77.9 kJ/mol | 65.1 °C
GCTCCGCGAAAGCTGGGC ((.(.((....)).).)) | -90 kJ/mol | 44.9 °C
GCTCCGCGAAAGCTTAGC (((..((....))..))) | -60.2 kJ/mol | 35.1 °C
GCTCCGGGAAACCGGGGC ((.((((....)))).)) | -180 kJ/mol | 63.8 °C
GCTCCTCCGAAAGGAAGC (((..(((....)))))) | -66.4 kJ/mol | 34.2 °C
GCTCCTCGAAAGAGAGC (((.(((....)))))) | -126 kJ/mol | 49.2 °C
GCTCCTCGAAAGAGCAGC (((.(((....))).))) | -89.8 kJ/mol | 40.6 °C

Sequence | folding enthalpy [1] | Tm [2]
GCTCCTGAAAAGGAGC ((((((....)))))) | -178 kJ/mol | 68.5 °C
GCTCGAGGAAACTTGGGC ((.(.((....)).).)) | -81 kJ/mol | 37.4 °C
GCTCGCCGAAAGGCAGC (((.(((....)))))) | -83.3 kJ/mol | 62.6 °C
GCTCGCGAAAGCGAAGC ((((((....))).))) | -73.4 kJ/mol | 65.3 °C
GCTCGCGAAAGCGAGAGC ((((((....)))..))) | -41.3 kJ/mol | 66.7 °C
GCTCGCGAAAGCGGAAGC ((((((....)))..))) | -68.2 kJ/mol | 53.2 °C
GCTCGCGAAAGCGTAAGC ((((((....)))..))) | -56.3 kJ/mol | 51.3 °C
GCTCGCGAAAGCGTCAGC ((((((....)))..))) | -51.7 kJ/mol | 41.4 °C
GCTCGCGGAAACGCAAGC (((.(((....))).))) | -120 kJ/mol | 49.8 °C
GCTCGGCGAAAGCAGCGC ((.(.((....)).).)) | -58.6 kJ/mol | 58.5 °C
GCTCGGCGAAAGCAGGGC ((.(.((....)).).)) | -58.7 kJ/mol | 67.7 °C
GCTCGGCGAAAGCCCCGC ((..(((....)))..)) | -18.6 kJ/mol | 44.6 °C
GCTCGGCGAAAGCCCGGC ((..(((....)))..)) | -33.4 kJ/mol | 56.9 °C
GCTCGGCGAAAGCCCTGC ((..(((....)))..)) | -32 kJ/mol | 53.4 °C
GCTCGGCGAAAGCGCAGC (((..((....))..))) | -40.6 kJ/mol | 51.1 °C
GCTCGGCGAAAGCTTAGC (((..((....))..))) | -63.9 kJ/mol | 40.9 °C
GCTCGGGCGAAAGCCAGC (((..(((....)))))) | -34.1 kJ/mol | 52 °C
GCTCGTCGAAAGACAGC (((.(((....)))))) | -124 kJ/mol | 51.4 °C
GCTCGTGGAAACACAAGC (((.(((....))).))) | -83.8 kJ/mol | 43.9 °C
GCTCGTGGAAACACGGGC ((.((((....)))).)) | -155 kJ/mol | 62.2 °C
GCTCTACGAAAGTAAAGC (((.(((....))).))) | -95.8 kJ/mol | 38.4 °C
GCTCTCACGAAAGTGAGC (((..(((....)))))) | -31.8 kJ/mol | 35.8 °C
GCTCTCCCGAAAGGGAGC (((..(((....)))))) | -30.5 kJ/mol | 33 °C

Sequence | folding enthalpy [1] | Tm [2]
GCTCTCGAAAGAGAAGC ((((((....))).))) | -91.9 kJ/mol | 49.8 °C
GCTCTCGAAAGAGATAGC ((((((....)))..))) | -94.6 kJ/mol | 41.8 °C
GCTCTCGAAAGAGCTAGC ((((((....)))..))) | -64.9 kJ/mol | 50.3 °C
GCTCTCGAAAGAGGTAGC ((((((....)))..))) | -106 kJ/mol | 38.4 °C
GCTCTCGAAAGAGTGAGC ((((((....)))..))) | -109 kJ/mol | 41.6 °C
GCTCTCGGAAACGGGAGC ((((.((....)).)))) | -173 kJ/mol | 57.4 °C
GCTCTGCGAAAGCAAGC (((.(((....)))))) | -70.4 kJ/mol | 48.2 °C
GCTCTGCGAAAGCGCAGC (((..((....))..))) | -47.5 kJ/mol | 37.6 °C
GCTCTGCGAAAGCGTAGC (((..((....))..))) | -73.8 kJ/mol | 38.2 °C
GCTCTGGGAAACCAGAAC (.(((((....))))).) | -70.6 kJ/mol | 37.1 °C
GCTCTGGGAAACCAGAGC (((((((....))))))) | -178 kJ/mol | 69 °C
GCTCTTCGAAAGAATAGC (((.(((....))).))) | -128 kJ/mol | 38.5 °C
GCTCTTGAAAAAGAGC ((((((....)))))) | -137 kJ/mol | 58.1 °C
GCTCTTTCGAAAGAAAGC (((..(((....)))))) | -56.1 kJ/mol | 32.5 °C
GCTGAAACGAAAGTTAGC (((..(((....)))))) | -86.4 kJ/mol | 35 °C
GCTGAACCGAAAGGTAGC (((..(((....)))))) | -91.5 kJ/mol | 42.1 °C
GCTGAACGAAAGTTAGC (((.(((....)))))) | -109 kJ/mol | 44.1 °C
GCTGAAGCGAAAGCTAGC (((..(((....)))))) | -77.9 kJ/mol | 44.6 °C
GCTGAAGGAAACTTTAGC (((.(((....))).))) | -122 kJ/mol | 41.5 °C
GCTGACACGAAAGTGAGC (((..(((....)))))) | -76.6 kJ/mol | 40.3 °C
GCTGACCGAAAGGTAAGC (((.(((....))).))) | -140 kJ/mol | 57.8 °C
GCTGACGAAAGTCAGAGC ((((((....)))..))) | -56.2 kJ/mol | 55.8 °C
GCTGACGAAAGTCCAAGC ((((((....)))..))) | -69 kJ/mol | 43.5 °C

Sequence | folding enthalpy [1] | Tm [2]
GCTGACGAAAGTCCAGC ((((((....))).))) | -103 kJ/mol | 54.5 °C
GCTGACGGAAACACCAGC ((((..(....)..)))) | -54.9 kJ/mol | 33.3 °C
GCTGACGGAAACGTCGGC ((.((((....)))).)) | -202 kJ/mol | 63.3 °C
GCTGAGCCGAAAGGCAGC (((..(((....)))))) | -63.4 kJ/mol | 51.7 °C
GCTGAGCGAAAGCACAGC ((((.((....)).)))) | -149 kJ/mol | 67.8 °C
GCTGAGCGAAAGCCCCGC ((.(.((....)).).)) | -50.1 kJ/mol | 35.8 °C
GCTGAGCGAAAGCCCGGC ((.(.((....)).).)) | -84.2 kJ/mol | 52.2 °C
GCTGAGCGAAAGCGGAGC (((..((....))..))) | -112 kJ/mol | 62.4 °C
GCTGAGCGAAAGCTACGC ((..(((....)))..)) | -68.2 kJ/mol | 44.4 °C
GCTGAGCGAAAGCTTCGC ((..(((....)))..)) | -56.1 kJ/mol | 49.5 °C
GCTGAGGGAAACCTTAGC (((.(((....))).))) | -141 kJ/mol | 47.1 °C
GCTGCACGAAAGTGAAGC (((.(((....))).))) | -151 kJ/mol | 60.5 °C
GCTGCAGCGAAAGCTAGC (((..(((....)))))) | -49.7 kJ/mol | 48.7 °C
GCTGCAGGAAACCACAGC ((((..(....)..)))) | -104 kJ/mol | 37 °C
GCTGCAGGAAACTGCAAC (.(((((....))))).) | -56.4 kJ/mol | 40.9 °C
GCTGCCGAAAGGCAAGC ((((((....))).))) | -80.5 kJ/mol | 66.7 °C
GCTGCCGAAAGGCACAGC ((((((....)))..))) | -56 kJ/mol | 48.2 °C
GCTGCCGAAAGGCAGAGC ((((((....)))..))) | -42 kJ/mol | 67.1 °C
GCTGCCGAAAGGCGAAGC ((((((....)))..))) | -65 kJ/mol | 49 °C
GCTGCCGAAAGGCGTAGC ((((((....)))..))) | -72 kJ/mol | 50.5 °C
GCTGCCTCGAAAGAGAGC (((..(((....)))))) | -58.5 kJ/mol | 42.3 °C
GCTGCGCGAAAGCCCGGC ((.(.((....)).).)) | -73.2 kJ/mol | 44.1 °C
